ChEMBL document CHEMBL2146467, “Generation and exploration of new classes of antitubercular agents: The optimization of oxazolines, oxazoles, thiazolines, thiazoles to imidazo[1,2-a]pyridines and isomeric 5,6-fused scaffolds” (Bioorg Med Chem, 2012)
≈ marks a conversion by molar mass, not a printed value.

Key:
[1] = test system: Mycobacterium tuberculosis; experiment: Antimycobacterial activity against Mycobacterium tuberculosis H37Rv ATCC 27294 culture in GAS media after 7 days by microplate alamar blue assay; format: functional; conditions: H37Rv ATCC 27294, 168 h
In short: (§1)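 Replicating Mtb H37Rv. The MIC is the concentration that inhibits growth of 90% of organisms. Media by line: GAS is glycerol-alanine-salts. GAST is iron-deficient glycerol-alanine-salts with Tween 80. 7H12 is 7H9 broth base with BSA, casein hydrolysate, catalase and palmitic acid. Values are reported in μM.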

[2] = test system: Mycobacterium tuberculosis; experiment: Antimycobacterial activity against Mycobacterium tuberculosis H37Rv ATCC 27294 culture in GAST media after 7 days by microplate alamar blue assay; format: functional; conditions: H37Rv ATCC 27294, 168 h; in short: as §1
[3] = Chemical stability in simulated gastric fluid assessed as compound remaining at 50 uM after 15 mins by LC/MS analysis; format: physicochemical; conditions: read-out: Stability
[4] = Metabolic stability in Sprague-Dawley rat liver microsomes assessed as compound remaining at 20 uM after 15 mins by LC/MS analysis; format: ADME, Microsome; conditions: read-out: Stability

| Compound | MIC90 [1] [µM] | MIC90 [2] [µM] | remaining at 0.25 h, 50 µM [3] [%] | remaining at 0.25 h, 20 µM [4] [%] |
| --- | --- | --- | --- | --- |
| CCOC(=O)c1c(-c2ccccc2)nc2ccc(Cl)cn12 | 63.1 (≈ 19 µg/mL) | > 128 |  |  |
| CCOC(=O)c1c(-c2ccccc2)nc2ccccn12 | 86.5 (≈ 23 µg/mL) | 68.2 (≈ 18.2 µg/mL) |  |  |
| O=C(OCc1ccccc1)[C@@H]1COC(c2ccc(F)c([N+](=O)[O-])c2)=N1 |  |  | 0.6 | 11.3 |
| O=C(OCc1ccccc1)[C@@H]1COC(c2ccccc2OCc2ccccc2)=N1 |  |  | 0.8 | 5.2 |
| O=C(OCc1ccccc1)c1coc(-c2ccccc2OCc2ccccc2)n1 |  |  | 2.9 | 3.5 |
| COc1ccc(-c2nc(C(=O)OCc3ccccc3)co2)cc1 |  |  | 2.1 | 11.8 |
| O=C(OCc1ccccc1)c1coc(-c2ccc(F)c([N+](=O)[O-])c2)n1 |  |  | 0.9 | 10.9 |
| O=C(OCc1ccccc1)c1coc(-c2ccccc2Cl)n1 |  |  | 1.1 | 7.9 |
| CCOC(=O)c1c(C)nc2cc(C)ccn12 | 65.1 (≈ 14.2 µg/mL) | 64.1 (≈ 14 µg/mL) |  |  |
| CCOC(=O)c1c(-c2ccccc2)nc2cc(C)ccn12 | 55.1 (≈ 15.4 µg/mL) | 71.3 (≈ 20 µg/mL) |  |  |
| CCOC(=O)c1c(C)nc2cc(C)cc(C)n12 | > 79.5 | > 72.9 |  |  |
| COc1ccccc1CNC(=O)c1c(C)nc2cc(C)ccn12 |  |  | 100 | 41.6 |
| COc1cccc(CNC(=O)c2c(C)nc3cc(C)ccn23)c1 |  |  | 100 | 94 |
| COc1ccc(CNC(=O)c2c(C)nc3cc(C)ccn23)cc1 |  |  | 100 | 33.6 |
| Cc1ccn2c(C(=O)NCc3ccc(Cl)cc3)c(C)nc2c1 |  |  | 94.3 | 80.7 |
| COc1ccc(C2=N[C@H](C(=O)NCc3ccc(OC)c(OC)c3)CO2)cc1 | > 128 | > 128 |  |  |
| O=C(NC1CCCCC1)[C@@H]1COC(c2ccc(OC(F)(F)F)cc2)=N1 | 60 (≈ 21.4 µg/mL) | > 64 |  |  |
| CCCCCCNC(=O)[C@@H]1COC(c2ccc(OC(F)(F)F)cc2)=N1 | 31 (≈ 11.1 µg/mL) | > 64 |  |  |
| COc1ccc(CNC(=O)c2coc(-c3ccccc3)n2)cc1OC | 81 (≈ 27.4 µg/mL) | > 128 |  |  |
| O=C(NC1CCCCC1)c1coc(-c2ccccc2)n1 | 14 (≈ 3.78 µg/mL) | 30 (≈ 8.11 µg/mL) |  |  |
| CCCCCCNC(=O)c1coc(-c2ccccc2)n1 | 22 (≈ 5.99 µg/mL) | 18 (≈ 4.9 µg/mL) |  |  |

| Compound | MIC90 [1] [µM] | MIC90 [2] [µM] | remaining at 0.25 h, 50 µM [3] [%] | remaining at 0.25 h, 20 µM [4] [%] |
| --- | --- | --- | --- | --- |
| COc1ccc(CNC(=O)[C@@H]2CSC(c3ccccc3)=N2)cc1OC | 80 (≈ 28.5 µg/mL) | > 128 |  |  |
| O=C(NC1CCCCC1)[C@@H]1CSC(c2ccccc2)=N1 | 46 (≈ 13.3 µg/mL) | 56 (≈ 16.2 µg/mL) |  |  |
| CCCCCCNC(=O)[C@@H]1CSC(c2ccccc2)=N1 | 23 (≈ 6.68 µg/mL) | 58 (≈ 16.8 µg/mL) |  |  |
| COc1ccc(CNC(=O)c2csc(-c3ccccc3)n2)cc1OC | 58 (≈ 20.6 µg/mL) | 64 (≈ 22.7 µg/mL) |  |  |
| CCc1ccccc1COC(=O)c1c(C)nc2cc(C)ccn12 |  |  | 100 | 37 |
| Cc1ccn2c(C(=O)NCc3ccccc3Cl)c(C)nc2c1 |  |  | 97.2 | 58.9 |
| CCC(=O)c1ccccc1OC(=O)c1coc(-c2ccccc2)n1 |  |  | 1.8 | 8.7 |
| Cc1cccc(OC(=O)c2coc(-c3ccccc3)n2)c1C |  |  | 2 | 4.9 |
| O=C(Oc1cccc2c1CCCC2)c1coc(-c2ccccc2)n1 |  |  | 1.8 | 14.5 |
| Cc1cc(C)c(OC(=O)c2coc(-c3ccccc3)n2)c(C)c1 |  |  | 1.4 | 22 |
| O=C(Oc1c(Cl)cc(Cl)cc1Cl)c1coc(-c2ccccc2)n1 |  |  | 1.3 | 15.5 |
| O=C(Oc1ccccc1N1CCOCC1)c1coc(-c2ccccc2)n1 |  |  | 0.7 | 5.4 |
| O=C(Oc1ccccc1N1CCCC1)c1coc(-c2ccccc2)n1 |  |  | 0.1 | 11.2 |
| CCC(C)c1ccccc1OC(=O)c1coc(-c2ccccc2)n1 (stereo unspecified) |  |  | 0.2 | 8.3 |
| O=C(Oc1ccc(Cl)cc1Cl)c1coc(-c2ccccc2)n1 |  |  | 0.8 | 17.3 |
| Cc1ccccc1OC(=O)c1coc(-c2ccccc2)n1 |  |  | 1.5 | 13.4 |
| CCCc1ccccc1OC(=O)c1coc(-c2ccccc2)n1 |  |  | 0.9 | 5.4 |
| CC(C)(C)c1cccc(C(C)(C)C)c1OC(=O)c1coc(-c2ccccc2)n1 |  |  | 1.3 | 5.3 |
| Cc1ccc(Cl)c(OC(=O)c2coc(-c3ccccc3)n2)c1 |  |  | 0.9 | 14 |
| CC(C)(C)c1ccccc1OC(=O)c1coc(-c2ccccc2)n1 |  |  | 0.7 | 6.9 |
| CCc1ccccc1OC(=O)c1coc(-c2ccccc2)n1 |  |  | 2.1 | 8.5 |

| Compound | MIC90 [1] [µM] | MIC90 [2] [µM] | remaining at 0.25 h, 50 µM [3] [%] | remaining at 0.25 h, 20 µM [4] [%] |
| --- | --- | --- | --- | --- |
| O=C(Oc1ccccc1C(F)(F)F)c1coc(-c2ccccc2)n1 |  |  | 1.2 | 10.7 |
| Cc1ccc(COC(=O)c2coc(-c3ccccc3)n2)c(C)c1 |  |  | 1.4 | 16.9 |
| C[C@H](OC(=O)c1coc(-c2ccccc2)n1)c1ccccc1 |  |  | 5 | 5 |
| Cc1cc(C)c(COC(=O)c2coc(-c3ccccc3)n2)c(C)c1 |  |  | 5.6 | 18.1 |
| Cc1ccccc1COC(=O)c1coc(-c2ccccc2)n1 |  |  | 3.1 | 10.9 |
| O=C(OCc1ccccc1C(F)(F)F)c1coc(-c2ccccc2)n1 |  |  | 0.8 | 7.8 |
| CCc1ccccc1COC(=O)c1coc(-c2ccccc2)n1 |  |  | 3.2 | 3.2 |
| CCCCCCCCOC(=O)c1coc(-c2ccccc2)n1 |  |  | 1.1 | 13.1 |
| O=C(OCC1CC1)c1coc(-c2ccccc2)n1 |  |  | 1.5 | 3.3 |
| O=C(OC1CCCCC1)c1coc(-c2ccccc2)n1 |  |  | 0.5 | 12.1 |
| O=C(Oc1cccc(C(F)(F)F)c1)c1coc(-c2ccccc2)n1 |  |  | 5.5 | 13 |
| O=C(Oc1ccccc1)c1coc(-c2ccccc2)n1 |  |  | 0.2 | 0.2 |
| CCOC(=O)c1c(C(F)(F)F)nc2ccccn12 | > 128 | > 128 |  |  |
| CCOC(=O)c1cnc2cc(C)c(N)cn12 | > 128 | > 128 |  |  |
| CCOC(=O)c1c(C)nc2c(C3CCCN3C)cccn12 (stereo unspecified) | > 64 | > 64 |  |  |
| CCOC(=O)c1c(C)nc2ccc(Cl)cn12 | 93.5 (≈ 22.3 µg/mL) | > 101 |  |  |
| CCOC(=O)c1coc(-c2ccccc2)n1 | 19.5 (≈ 4.24 µg/mL) | 7.5 (≈ 1.63 µg/mL) |  |  |
| CCOC(=O)c1nc(-c2ccccc2)oc1C(F)(F)F | > 128 | > 128 |  |  |
| CCOC(=O)c1nc(-c2ccccc2)oc1C | > 128 | 124 (≈ 28.7 µg/mL) |  |  |
| CCOC(=O)c1csc(-c2ccc(C)cc2)n1 | 61 (≈ 15.1 µg/mL) | 79 (≈ 19.5 µg/mL) |  |  |
| CCOC(=O)c1c(-c2ccccc2)nc2ccc(C)cn12 | 55.1 (≈ 15.4 µg/mL) | 41 (≈ 11.5 µg/mL) |  |  |
